Experimental data from ChEMBL document CHEMBL1122917, “Vinblastin-23-oyl amino acid derivatives: chemistry, physicochemical data, toxicity, and antitumor activities against P388 and L1210 leukemias” (J Med Chem, 1985).
Values joined by “and” are separate entries in the source; they are usually repeats but may differ in a detail not shown here. Equal values may be shown once.

Experiments:
[1] = tested on: Mus musculus; test: Percent increase in life span of DBA2 mice after inoculation with L1210 leukemia intravenously at a dose of 3 mg/kg per day; assay type: functional; conditions: route intravenous
Method in brief: (§1)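 Female DBA2 mice inoculated iv on day 0 with 10^4 L1210 cells; drugs given iv as sulfate salts in physiological saline, mostly once on day 1. %ILS from all deaths and survivors as (T/C × 100) − 100; survivors scored on days 30 and 60.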

[2] = Acute iv toxicity against rat after a dose of injection; assay type: organism-based; conditions: in vivo
[3] = tested on: Mus musculus; test: Number of survivors of DBA2 mice on 30th day after inoculation with L1210 leukemia cell line intravenously at a dose of 5 mg/kg/day; 0/10; assay type: functional; conditions: route intravenous
[4] = tested on: Mus musculus; test: Number of survivors of DBA2 mice on 60th day after inoculation with L1210 leukemia cell line intravenously at a dose of 4 mg/kg/day; 0/10; assay type: functional; conditions: route intravenous
[5] = tested on: Mus musculus; test: Percent increase in life span of BDF1 mice after inoculation with P388 leukemia intraperitoneally at a dose of 2 mg/kg per day; conditions: P388, ip
[6] = tested on: Mus musculus; test: Percent increase in life span of DBA2 mice after inoculation with L1210 leukemia intravenously at a dose of 5 mg/kg per day; assay type: functional; conditions: for ILS at 5 mg/kg/day: Mus musculus, L1210, iv; method in brief: as §1
[7] = Acute iv toxicity against mice after a dose of injection; assay type: organism-based; conditions: mouse, in vivo
[8] = tested on: Mus musculus; test: Number of survivors of DBA2 mice on 60th day after inoculation with L1210 leukemia cell line intravenously at a dose of 3 mg/kg/day; 0/10; assay type: functional; conditions: route intravenous
[9] = tested on: Mus musculus; test: Number of survivors of DBA2 mice on 30th day after inoculation with L1210 leukemia cell line intravenously at a dose of 3 mg/kg/day; 0/10; assay type: functional; conditions: route intravenous
[10] = tested on: Mus musculus; test: Number of survivors of DBA2 mice on 30th day after inoculation with L1210 leukemia cell line intravenously at a dose of 4 mg/kg/day; 0/10; assay type: functional; conditions: route intravenous
[11] = tested on: Mus musculus; test: Percent increase in life span at dose 2 mg/kg/day in 10 mice implanted with P388 leukemia cell line; assay type: functional
Method in brief: (§2)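 Female DBA2 mice inoculated iv on day 0 with 10^4 P388 cells; single iv treatment on day 1 with drug as sulfate salt in physiological saline. Survival followed; %ILS from all deaths and survivors as (T/C × 100) − 100, maximal MST 30 days; survivors counted on days 30 and 60. Most experiments confirmed three times.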

[12] = tested on: Mus musculus; test: Percent increase in life span of DBA2 mice after inoculation with L1210 leukemia intravenously at a dose of 4 mg/kg per day; assay type: functional; conditions: route intravenous; method in brief: as §1
[13] = tested on: Mus musculus; test: Number of survivors of DBA2 mice on 60th day after inoculation with L1210 leukemia cell line intravenously at a dose of 5 mg/kg/day; 0/10; assay type: functional; conditions: route intravenous
[14] = tested on: Mus musculus; test: Number of survivors of DBA2 mice on 30th day after inoculation with L1210 leukemia cell line intraperitoneally at a dose of 2 mg/kg/day; 0/10; assay type: functional; conditions: route intraperitoneal
[15] = tested on: Mus musculus; test: Number of survivors on 60th day at dose 9 mg/kg/day in 10 mice implanted with P388 leukemia cell line; 0/10; assay type: functional; method in brief: as §2
[16] = tested on: Mus musculus; test: Number of survivors of DBA2 mice on 30th day after inoculation with L1210 leukemia cell line intravenously at a dose of 7 mg/kg/day; 0/10; assay type: functional; conditions: route intravenous
[17] = tested on: Mus musculus; test: Percent increase in life span at dose 8 mg/kg/day in 10 mice implanted with P388 leukemia cell line; assay type: functional; method in brief: as §2
[18] = tested on: Mus musculus; test: Percent increase in life span at dose 7 mg/kg/day in 10 mice implanted with P388 leukemia cell line; assay type: functional; method in brief: as §2
[19] = tested on: Mus musculus; test: Number of survivors of DBA2 mice on 30th day after inoculation with L1210 leukemia cell line intravenously at a dose of 6 mg/kg/day; 0/10; assay type: functional; conditions: route intravenous
[20] = tested on: Mus musculus; test: Percent increase in life span of BDF1 mice after inoculation with P388 leukemia intraperitoneally at a dose of 3 mg/kg per day; conditions: P388, ip
[21] = tested on: Mus musculus; test: Number of survivors of DBA2 mice on 30th day after inoculation with L1210 leukemia cell line intraperitoneally at a dose of 3 mg/kg/day; 0/10; assay type: functional; conditions: route intraperitoneal
[22] = Acute iv toxicity against NMRI strain of 100 mice after 7 doses of injection; assay type: organism-based; conditions: mouse, in vivo
Method in brief: (§3)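 Acute toxicity in Swiss, CD1 or NMRI mice. Drugs given iv as sulfate salts. LD50 taken at day 14 from several dose levels, with 40–[…] mice per drug and strain.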

[23] = tested on: Mus musculus; test: Percent increase in life span of DBA2 mice after inoculation with L1210 leukemia intravenously at a dose of 8 mg/kg per day; assay type: functional; conditions: route intravenous; method in brief: as §1
[24] = tested on: Mus musculus; test: Number of survivors on 60th day at dose 6 mg/kg/day in 10 mice implanted with P388 leukemia cell line; 0/10; assay type: functional
[25] = tested on: Mus musculus; test: Percent increase in life span at dose 4 mg/kg/day in 10 mice implanted with P388 leukemia cell line; assay type: functional; conditions: for ILS at 4 mg/kg/day: Mus musculus, P388; method in brief: as §2
[26] = tested on: Mus musculus; test: Number of survivors of DBA2 mice on 60th day after inoculation with L1210 leukemia cell line intravenously at a dose of 7 mg/kg/day; 0/10; assay type: functional; conditions: route intravenous
[27] = tested on: Mus musculus; test: Percent increase in life span of DBA2 mice after inoculation with L1210 leukemia intravenously at a dose of 7 mg/kg per day; assay type: functional; conditions: route intravenous; method in brief: as §1
[28] = tested on: Mus musculus; test: Number of survivors on 60th day at dose 5 mg/kg/day in 10 mice implanted with P388 leukemia cell line; 0/10; assay type: functional
[29] = tested on: Mus musculus; test: Percent increase in life span at dose 6 mg/kg/day in 10 mice implanted with P388 leukemia cell line; assay type: functional; method in brief: as §2
[30] = tested on: Mus musculus; test: Percent increase in life span at dose 5 mg/kg/day in 10 mice implanted with P388 leukemia cell line; assay type: functional; method in brief: as §2
[31] = tested on: Mus musculus; test: Percent increase in life span at dose 9 mg/kg/day in 10 mice implanted with P388 leukemia cell line; assay type: functional; method in brief: as §2
[32] = tested on: Mus musculus; test: Number of survivors on 30th day at dose 4 mg/kg/day in 10 mice implanted with P388 leukemia cell line; 0/10; assay type: functional
[33] = Acute iv toxicity against Swiss strain of 40 mice after 4 doses of injection; assay type: organism-based; conditions: mouse, in vivo; method in brief: as §3
[34] = tested on: Mus musculus; test: Number of survivors of DBA2 mice on 30th day after inoculation with L1210 leukemia cell line intravenously at a dose of 8 mg/kg/day; 0/10; assay type: functional; conditions: route intravenous
[35] = tested on: Mus musculus; test: Number of survivors on 60th day at dose 3 mg/kg/day in 10 mice implanted with P388 leukemia cell line; 0/10; assay type: functional
[36] = tested on: Mus musculus; test: Number of survivors of DBA2 mice on 60th day after inoculation with L1210 leukemia cell line intraperitoneally at a dose of 2 mg/kg/day; 0/10; assay type: functional; conditions: route intraperitoneal
[37] = tested on: Mus musculus; test: Number of survivors of DBA2 mice on 60th day after inoculation with L1210 leukemia cell line intravenously at a dose of 8 mg/kg/day; 0/10; assay type: functional; conditions: route intravenous
[38] = tested on: Mus musculus; test: Number of survivors of DBA2 mice on 60th day after inoculation with L1210 leukemia cell line intraperitoneally at a dose of 3 mg/kg/day; 0/10; assay type: functional; conditions: route intraperitoneal
[39] = tested on: Mus musculus; test: Number of survivors on 60th day at dose 8 mg/kg/day in 10 mice implanted with P388 leukemia cell line; 0/10; assay type: functional; method in brief: as §2
[40] = tested on: Mus musculus; test: Number of survivors on 60th day at dose 7 mg/kg/day in 10 mice implanted with P388 leukemia cell line; 0/10; assay type: functional; method in brief: as §2

SMILES | LD50 [2] [mg/kg] | Survivors [3] | Survivors [4] | ILS at 2 mg/kg/day [5] [%] | ILS at 5 mg/kg/day [6] [%] | LD50 [7] [mg/kg] | Survivors [8] | Survivors [10] | ILS at 4 mg/kg/day [12] [%] | Survivors [13] | Survivors [14] | Survivors [16] | ILS at 8 mg/kg/day [17] [%] | ILS at 7 mg/kg/day [18] [%] | Survivors [24] | Survivors [26] | ILS at 7 mg/kg/day [27] [%] | ILS at 6 mg/kg/day [29] [%] | ILS at 5 mg/kg/day [30] [%] | Survivors [32] | further results
CC[C@]1(O)C[C@H]2CN(CCc3c([nH]c4ccccc34)[C@@](C(=O)OC)(c3cc4c(cc3OC)N(C=O)[C@H]3[C@@](O)(C(=O)OC)[C@H](OC(C)=O)[C@]5(CC)C=CCN6CC[C@]43[C@@H]65)C2)C1 [VINCRISTINE] | 1 | 0 | 0 | 53 | 36 | 1 | 0 | 0 | 24 | 0 | 0 |  |  |  |  |  |  |  |  |  | ILS at 3 mg/kg/day [1]: 28.8%; Survivors [9]: 0; ILS at 2 mg/kg/day [11]: -46%
CC[C@]1(O)C[C@@H]2CN(CCc3c([nH]c4ccccc34)[C@@](C(=O)OC)(c3cc4c(cc3OC)N(C)[C@H]3[C@@](O)(C(=O)OC)[C@H](OC(C)=O)[C@]5(CC)C=CCN6CC[C@]43[C@@H]65)C2)C1 [VINBLASTINE] | 2.9 | 0 | 0 | 54 | 37 | 10 | 0 | 0 | 31.9 | 0 | 0 | 0 | 72.9 | 59.3 | 0 | 0 | 35 | 48 | 47.1 | 0 | Survivors [15]: 0; ILS at 3 mg/kg/day [1]: 30.3%; Survivors [19]: 0; ILS at 3 mg/kg/day [20]: 63%; Survivors [21]: 0; LD50 [22]: 27.4 mg/kg; ILS at 8 mg/kg/day [23]: 57.6%; ILS [25]: 42.3% and 112%; Survivors [28]: 0; Survivors [9]: 0; ILS at 9 mg/kg/day [31]: 49.5%; LD50 [33]: 26 mg/kg; Survivors [34]: 0; Survivors [35]: 0; Survivors [36]: 0; Survivors [37]: 0; Survivors [38]: 0
CCOC(=O)[C@H](Cc1c[nH]c2ccccc12)NC(=O)[C@@]1(O)[C@H](O)[C@]2(CC)C=CCN3CC[C@@]4(c5cc([C@@]6(C(=O)OC)C[C@H]7C[N@](CCc8c6[nH]c6ccccc86)C[C@](O)(CC)C7)c(OC)cc5N(C)[C@@]14C)[C@@H]32 |  |  |  |  |  |  |  |  |  |  |  |  |  |  |  |  |  |  |  |  | LD50 [22]: 269 mg/kg; LD50 [33]: 94 mg/kg
CCOC(=O)[C@@H](NC(=O)[C@@]1(O)[C@H](O)[C@]2(CC)C=CCN3CC[C@@]4(c5cc([C@@]6(C(=O)OC)C[C@H]7C[N@](CCc8c6[nH]c6ccccc86)C[C@](O)(CC)C7)c(OC)cc5N(C)[C@@]14C)[C@@H]32)[C@@H](C)CC |  | 0 | 0 |  | 36 |  |  | 0 | 20 | 0 |  | 0 | > 183 | 56 | 0 | 0 | 27 | 73.5 | 60.4 | 0 | Survivors [15]: 0; Survivors [39]: 0; Survivors [40]: 0; Survivors [19]: 0; ILS at 8 mg/kg/day [23]: 49%; ILS at 4 mg/kg/day [25]: 60%; ILS at 9 mg/kg/day [31]: 34%; Survivors [34]: 0; Survivors [37]: 0
CC[C@]1(O)C[C@@H]2CN(CCc3c([nH]c4ccccc34)[C@@](C(=O)OC)(c3cc4c(cc3OC)N(C)[C@H]3[C@@](O)(C(N)=O)[C@H](O)[C@]5(CC)C=CCN6CC[C@]43[C@@H]65)C2)C1 [VINDESINE] | 2.6 | 0 |  | 89.5 |  | 6.3 | 0 |  |  | 0 | 0 | 0 | -46 | 24 | 0 | 0 | -9.1 | 32 | 30.2 | 0 | Survivors [39]: 0; Survivors [40]: 0; ILS at 3 mg/kg/day [20]: 89%; Survivors [21]: 0; ILS at 4 mg/kg/day [25]: 25.5%; Survivors [28]: 0; ILS ([6]; route intravenous): 11.5% and 25.7%; Survivors [35]: 0; ILS at 2 mg/kg/day [11]: 27.1%; Survivors [36]: 0; Survivors [38]: 0
